NOD2-RIPK2 inh: inhibitors of human NOD2-RIPK2 interaction. CHO BLA complementation NOD2-RIPK2, CCF4 ratio. 360,000 compounds, 0.38% hits. AID 624267. inhibition, % at 4.98 µM; in the data active means inhibition above about 21%;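 further: 0% = vehicle only and 100% = reference blocker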
SR-BI DiI inh: inhibitors of mouse SR-BI mediated HDL lipid uptake; inhibition, % at 12.5 µM; ldlA[mSR-BI] CHO cells, DiI-HDL uptake fluorescence, 3 h; 320,000 compounds, 0.96% hits; AID 488896;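 active means mean replicate inhibition of at least 70% and a set share of replicates each scoring 70 or more; inconclusive means meets just one of the two criteria; inactive means fails both criteria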;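 further: 0% = median of neutral control wells and 100% = median of positive control wells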
SR-BI DiI-HDL act: enhances SR-BI lipid uptake from DiI-HDL | CHO ldlA[mSR-BI] cells, DiI-HDL uptake fluorescence, 3 h; 100 = double the neutral-control signal | 320,000 compounds, 0.096% hits | activation, % at 12.5 µM;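 active means mean replicate activation of at least 60% and every replicate at or above 60%; inconclusive means mean or all-replicate condition met, but not both; inactive means mean below 60% and not all replicates reaching 60%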;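 further: 0% = median plate neutral-control signal and 100% = twice that signal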
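Material: SR-BI-overexpressing, LDLR-lacking CHO cells; schedule: compound exposure 3 h, 37 °C; reagent: DiI-labelled HDL at 10 µg/mL final; technique: bottom-read fluorescence, 550/595 nm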
TLR9-MyD88 inh: TLR9-MyD88 interaction inhibition; 340,000 compounds, 0.21% hits; CHO BLA complementation TLR9-MyD88, CCF4 FRET ratio; Q9NR96+Q99836; AID 504734; inhibition, % at 4.98 µM;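 active means inhibition above the mean over all tested compounds plus 3 SD, cut at about 21% in these data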;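 further: 0% = DMSO only wells and 100% = clavulanate BLA inhibitor control wells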
TLR4 MyD88 comp: inhibitors of human TLR4-MyD88 binding; HeLa CL3-4 TLR4/MyD88 BLA complementation, FRET ratio; inhibition, % at 8.4 µM; 200,000 compounds, 0.18% hits; in the data active means inhibition above about 25%;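 further: 0% = vehicle and 100% = reference inhibitor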
Hep lipid drop: hepatic lipid droplet formation modulation; AID 1656; AML12 mouse hepatocytes, oleate lipid droplets, BODIPY imaging; 240,000 compounds, 0.4% hits; inhibition, % at 6.5 µM;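 active means lipid droplet intensity inhibited by at least 50%, with more than 500 cells counted; inconclusive means wells with under 300 cells, treated as cytotoxic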
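Technique: fluorescence imaging, 20x objective, two fields per well / Assay system: AML12 hepatocytes (mouse) / Measure: % inhibition of lipid droplet signal / Doses: 6.5 µM single-point dosing / Incubation: overnight exposure / Reagent: 100 µM oleic acid challenge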
DiI quencher: counter-screen for SR-BI lipid transfer inhibitors: DiI fluorescence quenchers | shares compounds with SR-BI DiI inh | cell-free DiI-HDL fluorescence quenching, 30 min | AC50, µM (titrated, usually from 35 µM), for inactives: at the highest dose activity change, negative = quenching | 470 compounds, 20% hits | AID 540326;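 active means quenching, a falling signal, with AC50 below a set limit tied to the top valid dose, actives reach about 32 µM in these data; inconclusive means no clear call, values can overlap the other calls; inactive means rising signal, and the rest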
TLR9-MyD88 conf: TLR9-MyD88 interaction inhibition, confirmation. shares compounds with TLR9-MyD88 inh. CHO TLR9/MyD88 BLA complementation, CCF4 FRET ratio. inhibition, % at 4.98 µM. 680 compounds, 51% hits. AID 540250;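 active means mean inhibition across three repeats above about 21% taken from the earlier screen, limit read from the data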;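 further: blue over green emission ratio reports constitutive TLR9 MyD88 association via BLA complementation; 0% = DMSO vehicle wells and 100% = clavulanate BLA inhibitor wells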
Target sequence (Q9NR96 whole entry, looked up): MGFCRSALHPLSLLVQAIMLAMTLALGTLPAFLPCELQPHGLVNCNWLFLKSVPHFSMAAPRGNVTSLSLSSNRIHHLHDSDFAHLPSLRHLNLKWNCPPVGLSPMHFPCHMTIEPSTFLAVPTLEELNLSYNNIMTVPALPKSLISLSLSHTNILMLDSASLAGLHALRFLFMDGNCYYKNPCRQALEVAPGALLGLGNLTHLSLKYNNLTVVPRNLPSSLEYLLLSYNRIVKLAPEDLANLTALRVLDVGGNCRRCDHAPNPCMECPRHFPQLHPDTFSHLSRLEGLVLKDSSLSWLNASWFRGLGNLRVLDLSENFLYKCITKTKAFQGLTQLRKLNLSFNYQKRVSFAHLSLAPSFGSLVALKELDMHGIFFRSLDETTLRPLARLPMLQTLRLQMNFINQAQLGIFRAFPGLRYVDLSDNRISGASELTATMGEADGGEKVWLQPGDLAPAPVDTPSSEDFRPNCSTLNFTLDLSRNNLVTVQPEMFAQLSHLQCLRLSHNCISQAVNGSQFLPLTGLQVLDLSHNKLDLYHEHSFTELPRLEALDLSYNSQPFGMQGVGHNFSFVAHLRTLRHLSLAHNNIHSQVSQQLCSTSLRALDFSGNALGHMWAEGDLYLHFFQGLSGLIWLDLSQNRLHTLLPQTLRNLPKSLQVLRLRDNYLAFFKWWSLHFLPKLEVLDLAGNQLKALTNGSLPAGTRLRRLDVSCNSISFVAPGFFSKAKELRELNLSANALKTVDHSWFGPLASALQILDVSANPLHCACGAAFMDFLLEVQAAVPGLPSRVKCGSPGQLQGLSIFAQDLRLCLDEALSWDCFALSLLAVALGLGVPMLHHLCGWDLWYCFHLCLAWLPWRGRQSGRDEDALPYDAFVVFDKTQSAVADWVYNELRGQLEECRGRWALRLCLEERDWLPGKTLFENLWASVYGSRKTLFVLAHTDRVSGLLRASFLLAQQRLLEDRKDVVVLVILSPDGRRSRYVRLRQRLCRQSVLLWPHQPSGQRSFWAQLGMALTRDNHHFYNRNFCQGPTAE
BLA counter-1: non-selective beta-lactamase inhibitors in TLR9-MyD88 counter-screen; 680 compounds, 7% hits; CHO-BLA cells, CCF4 FRET ratio, BLA reporter; AID 540251; shares compounds with TLR9-MyD88 inh; inhibition, % at 4.98 µM;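 active means mean inhibition above a 50% cutoff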;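 further: counterscreen of TLR9-MyD88 hits on CMV-driven BLA in CHO-K1 cells; 0% = DMSO alone and 100% = clavulanate blocking BLA; higher means less blue over green ratio so more BLA blockade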
TLR9 CHO tox: counter-screen for TLR9-MyD88 inhibitors: cytotoxicity in CHO cells | shares compounds with TLR9-MyD88 inh | inhibition, % at 4.98 µM | AID 588336 | luminescence | 680 compounds, 39% hits; in the data active means inhibition above about 11%
NOD2-RIPK2 conf: NOD2-RIPK2 interaction inhibition confirmed. 1,200 compounds, 70% hits. shares compounds with NOD2-RIPK2 inh. CHO cells, NOD2-RIPK2 BLA complementation, CCF4 FRET. AID 624370. inhibition, % at 4.98 µM;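 active means mean inhibition across replicates above a set limit taken from the earlier primary screen, cut at about 21% in these data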;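 further: 0% = DMSO-only wells and the high end = clavulanate BLA-blocked wells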
BLA counter-2: counter-screen for NOD2-RIPK2 interaction inhibitors: BLA reporter; shares compounds with NOD2-RIPK2 inh; CHO BLA reporter, CCF4 FRET ratio, counterscreen; inhibition, % at 4.98 µM; 1,200 compounds, 57% hits;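 active means mean inhibition above the low-control mean inhibition plus three low-control SD, cut at about 11% in these data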;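 further: 0% = DMSO only wells and 100% = clavulanate high control wells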
Starred values were filed as active, the others as inactive; ? = inconclusive; · = no result shown. Only some compounds are listed: those with a hit (about 1.6% of all), similar ones and a draw of the others.

SMILES | NOD2-RIPK2 inh | SR-BI DiI inh | SR-BI DiI-HDL act | TLR9-MyD88 inh | TLR4 MyD88 comp | Hep lipid drop | DiI quencher | others
CCCCN(C)CC(O)Cn1cc(/C=C/C(=O)c2ccc(OCC)cc2)c2ccccc21 (stereo unspecified) | · | · | · | · | · | 7.0 | ·
CCOc1ccc(CCNC(=O)Cn2ncn3nc(-c4ccc(OC)cc4)cc3c2=O)cc1 | -3.0 | 71.7* | -71.7 | -2.6 | · | -0.4 | -1.6%
CC(C)C(=O)Nc1nc(-c2ccc3c(c2)CCN3C(=O)C2CC2)cs1 | -0.7 | 88.8* | -88.8 | -5.7 | · | 8.5 | -8.4%
COc1ccc(C(=O)CSc2nnc(CNC(=O)c3ccc(S(=O)(=O)N(C)C)cc3)o2)cc1 | 5.1 | 77.5* | -77.5 | -1.7 | · | -0.7 | 0.0%
COc1ccc(C(C)(NC(C)=O)c2nc(-c3ccccc3OC)cs2)cc1 (stereo unspecified) | -8.2 | · | · | · | · | · | ·
CCC(=O)N1CCC2(CC1)Oc1ccc(Cl)cc1C(=O)C21CC(c2ccc(Cl)cc2)=NO1 (stereo unspecified) | -0.8 | 5.9 | -6.7 | -2.2 | · | · | ·
CCOC(=O)COc1ccccc1/C=C\[N+](=O)[O-] | 86.8* | -28.4 | 28.4 | 33.1* | 22.5 | -27.6 | · | TLR9-MyD88 conf=47.1*;BLA counter-1=5.9;TLR9 CHO tox=95.7*
C/C(=N\Nc1ccc(C(=O)c2c(C)cc3ccccn23)cc1[N+](=O)[O-])c1ccc(O)cc1 | -7.3 | · | · | 0.1 | · | 33.9 | ·
CCc1sc(N2C(=O)C3C4CCC(C4=C(C)C)C3C2=O)nc1-c1ccccc1 (stereo unspecified) | 70.7* | 84.1* | -84.1 | -0.5 | -7.2 | -3.7 | 2.3% | NOD2-RIPK2 conf=-0.6;BLA counter-2=-0.5
Fc1ccccc1N1CCN(Cc2nc(-c3ccccc3)no2)CC1 | 0.9 | -22.9 | 22.8 | 3.4 | -9.2 | -8.1 | ·
COc1ccc2cc(C(c3nnnn3C3CCCC3)N3CCCCCC3)c3nnnn3c2c1 (stereo unspecified) | -10.8 | 53.0 | -53.0 | -7.2 | -8.5 | 0.4 | ·
CC(=O)Nc1ccc(NC(=O)c2cccc(C(=O)OC(C)C)n2)cc1 | -1.7 | 25.7 | -25.7 | 1.7 | -8.1 | · | ·
O=C(NCN1C(=O)C2C3C=CC(C3)C2C1=O)OC1CCCCC1 (stereo unspecified) | 3.2 | 82.6* | -82.6 | 5.7 | 9.8 | · | -2.7%
Cc1cc2c(Nc3ccc(C(=O)O)cc3)ncnc2s1 | 9.3 | 4.7 | -4.7 | -6.5 | · | 1.1 | ·
O=C(O)c1cccc2cccc(-c3c4ccc(=O)c(O)c-4oc4c(O)c(O)ccc34)c12 | -6.4 | 14.0 | -14.0 | -16.4 | · | · | ·
COc1ccc(-c2cc3ccc(O)cc3oc2=O)cc1 | 38.9* | -28.9 | 28.9 | 21.5* | · | 3.7 | · | TLR9-MyD88 conf=17.5;BLA counter-1=26.2;TLR9 CHO tox=1.4;NOD2-RIPK2 conf=42.7*;BLA counter-2=51.8*
CN(C)CCN(C(=O)c1ccc2ccccc2c1)c1nc2cc3c(cc2s1)OCCO3 | -2.4 | 10.1 | -10.1 | 1.2 | · | 15.5 | ·
CCN1C(=O)c2cccc3c(S(=O)(=O)N4CCCC4C(=O)O)ccc1c23 (stereo unspecified) | 8.3 | -4.8 | 4.8 | -3.4 | · | -11.4 | ·
Nc1nnc(-c2cc3ccccc3oc2=O)s1 | 11.8 | -19.6 | 19.6 | 14.0 | 13.8 | 23.4 | ·
CCOc1ccccc1C(=O)NCC(=O)N(C)Cc1cccnc1 | -9.7 | -18.0 | 18.0 | -3.4 | · | -3.3 | ·
CNC(=O)c1nnsc1S(=O)c1ccc(Cl)cc1 (stereo unspecified) | 56.9* | 3.9 | -3.9 | 45.9* | 7.0 | -14.7 | · | TLR9-MyD88 conf=50.7*;BLA counter-1=4.2;TLR9 CHO tox=97.2*;NOD2-RIPK2 conf=53.8*;BLA counter-2=27.6*
CCOc1ccccc1CNC(=O)C1CCN(C(=O)c2sccc2-n2cccc2)CC1 | 7.1 | 70.0 | -70.0 | -7.0 | -10.3 | · | -3.5%
CN1C(=O)C(O)(C2CCCCCC2=O)c2ccccc21 (stereo unspecified) | -4.9 | -9.0 | 9.0 | 5.2 | · | -0.6 | ·
COc1cccc(NC(=O)CSc2nc3n[nH]c(C)c3c(=N)n2-c2cccc(OC)c2)c1 | -3.0 | 15.7 | -15.7 | -3.4 | 2.8 | · | ·
c1ccc(Nc2nc(-c3ccncc3)nc3ccccc23)cc1 | -6.6 | 52.1 | -52.1 | 2.4 | 0.3 | 20.0 | ·
SMILES | NOD2-RIPK2 inh | SR-BI DiI inh | SR-BI DiI-HDL act | TLR9-MyD88 inh | TLR4 MyD88 comp | Hep lipid drop | DiI quencher | others
CC(C)CCNC(=O)CN(Cc1ccc(F)cc1)C(=O)CCC(=O)Nc1ccccn1 | 2.7 | -5.2 | 5.2 | -10.3 | · | 39.8 | ·
COc1ccc2c(c1)OC[C@H]1[C@H]2N2C(=O)c3cc(Cl)ccc3NC(=O)[C@@]2(C)[C@H]1c1ccccc1 | -8.9 | 71.8* | -71.8 | -5.2 | · | · | -6.4%
CN(c1ncc(C(F)(F)F)cc1Cl)N1C(=O)c2cccc([N+](=O)[O-])c2C1=O | 9.4 | -5.2 | 5.2 | 6.2 | -0.7 | -15.2 | ·
COC(=O)c1c(-c2ccc(N(C)C)cc2)sc2ccc(OC)cc12 | 38.4* | 78.9* | -78.9 | 28.3* | · | · | · | TLR9-MyD88 conf=34.9*;BLA counter-1=42.1;TLR9 CHO tox=2.2;NOD2-RIPK2 conf=49.0*;BLA counter-2=66.0*
COC(=O)Nc1nnc(-c2ccccc2Cl)s1 | 13.3 | 6.2 | -6.2 | -2.1 | -4.5 | · | ·
CCCCC(=O)Nc1ccc2c(c1)nc(CCN1CCN(c3ccccn3)CC1)n2C | 1.2 | -0.6 | 0.6 | -6.8 | · | 3.2 | ·
Cc1cc(C(=O)COC(=O)c2ccc(Cl)c(S(N)(=O)=O)c2)c(C)n1C1CC1 | -2.6 | 74.8* | -74.8 | 4.8 | · | · | 1.9%
COc1ccc(N2CC(C(=O)NCCC3=CCCCC3)CC2=O)c(OC)c1 (stereo unspecified) | 3.2 | 78.0* | -78.0 | -5.4 | · | · | -3.2%
CN(c1ccccc1)S(=O)(=O)c1ccc(NC(=O)c2nc(S(C)(=O)=O)ncc2Cl)cc1 | 99.8* | 30.3 | -30.3 | 57.6* | · | -0.2 | · | TLR9-MyD88 conf=52.3*;BLA counter-1=33.2;TLR9 CHO tox=102.5*;NOD2-RIPK2 conf=93.3*;BLA counter-2=50.6*
